In data set [1] the target is T1, BACE1 (Homo sapiens, UniProt P56817). Nature of the data set: Cell-based Aβ lowering IC50 assay. The note with it: for Aβ40 production inhibition in HEK293 APP cells: 16 h / overnight incubation. In short, it runs like this:
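Test compounds, free or Brain Shuttle-coupled, added in serial dilutions to HEK293 cells stably expressing wild-type human APP695, grown in Iscove's medium with 10% FBS to ~80% confluency. Construct dilution buffers served as control. Overnight at 37 °C, 5% CO2. Supernatant Aβ40 read by AlphaLISA: acceptor beads 1 h, then streptavidin donor beads 30 min, both at RT; emission at 615 nm. Compared with vehicle-treated cells; mean ± SEM.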

Data set [2] in a line: Thermodynamic. The format is physicochemical. The note with it: phosphate buffer. In short, it runs like this: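 Equilibrium solubility measured in 0.05 M phosphate buffer, pH 6.5.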
For data set [3], the target named is T1, BACE1. Description: SPR binding assay on immobilized BACE1. The essentials:
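SPR at 18 °C in the immobilization buffer. Peptide titrations used 2-fold dilution steps, run either as single-cycle kinetics (5 concentrations) or multi-cycle kinetics (10 concentrations). Two protein surfaces and an activated/deactivated CM5 reference surface were measured in parallel on one sensor.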

For data set [4], the system named is plasma Aβ. Nature of the data set: Plasma Aβ40 after single i.v. dose in mice. The format is in vivo, C57BL/6 J mice. The note with it: 5 h post dose. The essentials:
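Nine-week-old female mice received one i.v. injection of test compound at 0.003–3 mg/kg, with the buffer alone as vehicle control; three animals per group. Under anaesthesia, blood was collected into EDTA tubes, spun 8 min at 1600 × g, and plasma diluted 1:10 in 0.2% diethanolamine before solid-phase extraction.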

Data set [5] concerns Aβ production in human stem-cell derived neurons. Description: Human neural stem cell-based Aβ40 inhibition assay. The note with it: 48 h incubation. In short, it runs like this:
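Neurons differentiated from SB-AD3 human iPSCs (healthy adult donor fibroblasts) via embryoid bodies and dual SMAD inhibition. Doses 0.128–10,000 nM (three independent differentiations) or 0.001024–80 nM (one differentiation), two technical replicates per dose. Vehicle was histidine/NaCl/1.3 mM hydroxypropyl-β-cyclodextrin for peptides and DMSO for small molecules. Aβ40 read by AlphaLISA at 615 nm, compared with vehicle-treated cells; means ± SEM.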

Where [6] appears, read: pH 6.5, Solubility pH 6.5, Table 1, phosphate buffer 0.05 M.

Marks after values point to notes of the source that are not given here. Square brackets hold non-standard residues; d marks the D form. Peptide text beside a SMILES is read from it. * marks the point of attachment. Succinyl(4-O-cholesteryl) = CC(C)CCC[C@@H](C)[C@H]1CC[C@H]2[C@@H]3CC=C4C[C@@H](OC(=O)CCC(=O)*)CC[C@]4(C)[C@H]3CC[C@]12C; Sta = CC(C)C[C@H](N)[C@@H](O)CC(=O)O; Palmitoyl = CCCCCCCCCCCCCCCC(=O)* Where only a bound is given, the exact number is not on record here.

T1 sequence (P56817 46-501): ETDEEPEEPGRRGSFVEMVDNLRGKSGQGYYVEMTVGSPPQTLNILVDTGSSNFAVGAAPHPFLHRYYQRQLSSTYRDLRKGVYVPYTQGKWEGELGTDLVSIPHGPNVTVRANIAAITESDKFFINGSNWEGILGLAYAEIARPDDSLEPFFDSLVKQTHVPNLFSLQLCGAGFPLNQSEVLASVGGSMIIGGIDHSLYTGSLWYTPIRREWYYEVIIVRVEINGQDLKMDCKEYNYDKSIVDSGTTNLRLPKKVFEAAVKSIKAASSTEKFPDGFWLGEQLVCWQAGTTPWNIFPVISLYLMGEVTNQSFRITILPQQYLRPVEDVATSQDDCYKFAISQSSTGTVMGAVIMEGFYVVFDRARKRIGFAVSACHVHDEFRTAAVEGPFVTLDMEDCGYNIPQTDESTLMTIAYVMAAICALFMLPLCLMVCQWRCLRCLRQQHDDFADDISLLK

What is called IC50 is the concentration that gives 50% inhibition. A higher IC50 goes with weaker potency. `CC(C)C[C@H](NC(=O)[C@H](CC(N)=O)NC(=O)[C@@H](NC(=O)[C@@H](N)CCC(=O)O)C(C)C)[C@@H](O)CC(=O)N[C@H](C(=O)N[C@@H](C)C(=O)N[C@@H](CCC(=O)O)C(=O)N1CCC[C@@H]1C(=O)N[C@@H](CCCCN)C(N)=O)C(C)C` [Pep#2, Glu-Val-Asn-Sta-Val-Ala-Glu-DPro-Lys-NH2] (H-EVN[Sta]VAE[dP]K-NH2; N-terminus assumed) gave an IC50 in data set [1] above 40000 nM. Usually solubility (thermodynamic) stands for solubility found after equilibrating the solid with the medium. In the case of `CC(C)CCC[C@@H](C)[C@H]1CC[C@H]2[C@@H]3CC=C4C[C@@H](OC(=O)CCC(=O)NCCCC[C@H](NC(=O)[C@H]5CCCN5C(=O)[C@H](CCC(=O)O)NC(=O)[C@H](C)NC(=O)[C@@H](NC(=O)C[C@H](O)[C@H](CC(C)C)NC(=O)[C@H](CC(N)=O)NC(=O)[C@@H](NC(=O)[C@@H](N)CCC(=O)O)C(C)C)C(C)C)C(N)=O)CC[C@]4(C)[C@H]3CC[C@]12C` [Pep#3, Glu-Val-Asn-Sta-Val-Ala-Glu-DPro-Lys(ε-Chol'ester’)-NH2] (H-EVN[Sta]VAE[dP]K(Succinyl(4-O-cholesteryl))-NH2; N-terminus assumed), in data set [1], the IC50 was 0.4 nM. In data set [2] (pH 6.5), this compound returned a solubility (thermodynamic) above 3000 µg/mL. `CCCCCCCCCCCCCCCC(=O)NCCCC[C@H](NC(=O)[C@H]1CCCN1C(=O)[C@H](CCC(=O)O)NC(=O)[C@H](C)NC(=O)[C@@H](NC(=O)C[C@H](O)[C@H](CC(C)C)NC(=O)[C@H](CC(N)=O)NC(=O)[C@@H](NC(=O)[C@@H](N)CCC(=O)O)C(C)C)C(C)C)C(N)=O` [Pep#4, Glu-Val-Asn-Sta-Val-Ala-Glu-DPro-Lys(ε-Palmitoyl)-NH2] (H-EVN[Sta]VAE[dP]K(Palmitoyl)-NH2; N-terminus assumed) had an IC50 in data set [1] of 6 nM. This compound yielded a thermodynamic solubility in data set [2] (pH 6.5) below 1 µg/mL. In turn, `CC[C@H](C)[C@H](NC(=O)[C@H](Cc1ccccc1)NC(=O)[C@H](Cc1ccc(O)cc1)NC(=O)[C@@H]1CCCN1C(=O)[C@H](Cc1ccc(O)cc1)NC(C)=O)C(=O)N1CCC[C@H]1C(=O)N[C@@H](CC(C)C)C(N)=O` [Pep#5, Ac-Tyr-Pro-Tyr-Phe-Ile-Pro-Leu-NH2] yielded an IC50 in data set [1] above 40000 nM. On to `CC[C@H](C)[C@H](NC(=O)[C@H](Cc1ccccc1)NC(=O)[C@H](Cc1ccc(O)cc1)NC(=O)[C@@H]1CCCN1C(=O)[C@@H](N)Cc1ccc(O)cc1)C(=O)N1CCC[C@H]1C(=O)N[C@@H](CC(C)C)C(=O)NCC(=O)NCC(=O)NCC(=O)N[C@@H](CCC(=O)O)C(=O)N[C@H](C(=O)N[C@@H](CC(N)=O)C(=O)N[C@@H](CC(C)C)[C@@H](O)CC(=O)N[C@H](C(=O)N[C@@H](C)C(=O)N[C@@H](CCC(=O)O)C(=O)N1CCC[C@@H]1C(=O)N[C@@H](CCCCNC(=O)CCC(=O)O[C@H]1CC[C@@]2(C)C(=CC[C@H]3[C@@H]4CC[C@H]([C@H](C)CCCC(C)C)[C@@]4(C)CC[C@@H]32)C1)C(N)=O)C(C)C)C(C)C` [Pep#7, Tyr-Pro-Tyr-Phe-Ile-Pro-Leu-Gly-Gly-Gly-Glu-Val-Asn-Sta-Val-Ala-Glu-DPro-Lys(Chol'ester’)-NH2], for which the solubility (thermodynamic) in data set [2] (setting [6]) is below 1 µg/mL. Same read-out and setting: with `CC[C@H](C)[C@H](NC(=O)[C@H](Cc1ccccc1)NC(=O)[C@H](Cc1ccc(O)cc1)NC(=O)[C@@H]1CCCN1C(=O)[C@@H](N)Cc1ccc(O)cc1)C(=O)N1CCC[C@H]1C(=O)N[C@H](CCCCN)C(=O)NCC(=O)N[C@H](CCCCN)C(=O)NCC(=O)N[C@@H](CCC(=O)O)C(=O)N[C@H](C(=O)N[C@@H](CC(N)=O)C(=O)N[C@@H](CC(C)C)[C@@H](O)CC(=O)N[C@H](C(=O)N[C@@H](C)C(=O)N[C@@H](CCC(=O)O)C(=O)N1CCC[C@@H]1C(=O)N[C@@H](CCCCNC(=O)CCC(=O)O[C@H]1CC[C@@]2(C)C(=CC[C@H]3[C@@H]4CC[C@H]([C@H](C)CCCC(C)C)[C@@]4(C)CC[C@@H]32)C1)C(N)=O)C(C)C)C(C)C` [Pep#9, Tyr-Pro-Tyr-Phe-Ile-Pro-DLys-Gly-DLys-Gly-Glu-Val-Asn-Sta-Val-Ala-Glu-DPro-Lys(Chol'ester’)-NH2] the figure was above 718 µg/mL.

Compound `CC[C@H](C)[C@H](NC(=O)[C@H](Cc1ccccc1)NC(=O)[C@H](Cc1ccc(O)cc1)NC(=O)[C@@H]1CCCN1C(=O)[C@@H](N)Cc1ccc(O)cc1)C(=O)N1CCC[C@H]1C(=O)N[C@@H](C)C(=O)NCC(=O)N[C@H](CCCCN)C(=O)NCC(=O)N[C@@H](CCC(=O)O)C(=O)N[C@H](C(=O)N[C@@H](CC(N)=O)C(=O)N[C@@H](CC(C)C)[C@@H](O)CC(=O)N[C@H](C(=O)N[C@@H](C)C(=O)N[C@@H](CCC(=O)O)C(=O)N1CCC[C@@H]1C(=O)N[C@@H](CCCCNC(=O)CCC(=O)O[C@H]1CC[C@@]2(C)C(=CC[C@H]3[C@@H]4CC[C@H]([C@H](C)CCCC(C)C)[C@@]4(C)CC[C@@H]32)C1)C(N)=O)C(C)C)C(C)C` [Pep#10, Tyr-Pro-Tyr-Phe-Ile-Pro-Ala-Gly-DLys-Gly-Glu-Val-Asn-Sta-Val-Ala-Glu-DPro-Lys(Chol'ester’)-NH2] (H-YPYFIPAG[dK]GEVN[Sta]VAE[dP]K(Succinyl(4-O-cholesteryl))-NH2; N-terminus assumed) showed a solubility (thermodynamic) in data set [2] (pH 6.5) above 2450 µg/mL. With `CC[C@H](C)[C@H](NC(=O)[C@H](Cc1ccccc1)NC(=O)[C@H](Cc1ccc(O)cc1)NC(=O)[C@@H]1CCCN1C(=O)[C@@H](N)Cc1ccc(O)cc1)C(=O)N1CCC[C@H]1C(=O)N[C@H](CCCCN)C(=O)NCC(=O)N[C@H](CCCCN)C(=O)NCC(=O)N[C@@H](CCC(=O)O)C(=O)N[C@H](C(=O)N[C@@H](CC(N)=O)C(=O)N[C@@H](CC(C)C)[C@@H](O)CC(=O)N[C@H](C(=O)N[C@@H](C)C(=O)N[C@@H](CCC(=O)O)C(=O)N1CCC[C@@H]1C(N)=O)C(C)C)C(C)C` [Pep#12, Tyr-Pro-Tyr-Phe-Ile-Pro-DLys-Gly-DLys-Gly-Glu-Val-Asn-Sta-Val-Ala-Glu-DPro-NH2], the kon in data set [3] (BACE1 surface, 18 °C, pH 4.5) is on record as 1.1–1.3·10^5 1/Ms. Further, the “Selectivity for BACE1” value in data set [3] (ratio KD(BACE2)/KD(BACE1)) is > 15 ^a.

For `CC[C@H](C)[C@H](NC(=O)[C@H](Cc1ccccc1)NC(=O)[C@H](Cc1ccc(O)cc1)NC(=O)[C@@H]1CCCN1C(=O)[C@H](Cc1ccc(O)cc1)NC(=O)CNC(=O)CNC(=O)CN)C(=O)N1CCC[C@H]1C(=O)N[C@H](CCCCN)C(=O)NCC(=O)N[C@H](CCCCN)C(=O)NCC(=O)N[C@@H](CCC(=O)O)C(=O)N[C@H](C(=O)N[C@@H](CC(N)=O)C(=O)N[C@@H](CC(C)C)[C@@H](O)CC(=O)N[C@H](C(=O)N[C@@H](C)C(=O)N[C@@H](CCC(=O)O)C(=O)N1CCC[C@@H]1C(=O)N[C@@H](CCCCNC(=O)CCC(=O)O[C@H]1CC[C@@]2(C)C(=CC[C@H]3[C@@H]4CC[C@H]([C@H](C)CCCC(C)C)[C@@]4(C)CC[C@@H]32)C1)C(N)=O)C(C)C)C(C)C` [Pep#14, Gly-Gly-Gly-Tyr-Pro-Tyr-Phe-Ile-Pro-DLys-Gly-DLys-Gly-Glu-Val-Asn-Sta-Val-Ala-Glu-DPro-Lys(Chol'ester’)-NH2] (H-GGGYPYFIP[dK]G[dK]GEVN[Sta]VAE[dP]K(Succinyl(4-O-cholesteryl))-NH2; N-terminus assumed), the “Plasma Aβ40 inhibition” value in data set [4] (0.003-3 mg/kg i.v., uncoupled peptides) is on record as “Dose-dependent inhibition”. In data set [4] (3 mg/kg i.v., uncoupled peptide), the “Plasma Aβ level reduction” value turned out to be 51%. For the same compound, in data set [5], the “Aβ production inhibition in human stem-cell derived neurons” value is “able to reduce the Aβ production”. Further, in data set [1], the “Aβ40 production inhibition in HEK293 APP cells” value is listed as “blocked production of Aβ40”. For the compound `CC[C@H](C)[C@H](NC(=O)[C@H](Cc1ccccc1)NC(=O)[C@H](Cc1ccc(O)cc1)NC(=O)[C@@H]1CCCN1C(=O)[C@H](Cc1ccc(O)cc1)NC(=O)CNC(=O)CNC(=O)CN)C(=O)N1CCC[C@H]1C(=O)N[C@H](CCCCN)C(=O)NCC(=O)N[C@H](CCCCN)C(=O)NCC(=O)N[C@@H](CCC(=O)O)C(=O)N[C@H](C(=O)N[C@@H](CC(N)=O)C(=O)N[C@@H](CC(C)C)[C@@H](O)CC(=O)N[C@H](C(=O)N[C@@H](C)C(=O)N[C@@H](CCC(=O)O)C(=O)N1CCC[C@@H]1C(N)=O)C(C)C)C(C)C` [Pep#16, Gly-Gly-Gly-Tyr-Pro-Tyr-Phe-Ile-Pro-DLys-Gly-DLys-Gly-Glu-Val-Asn-Sta-Val-Ala-Glu-DPro-NH2] (H-GGGYPYFIP[dK]G[dK]GEVN[Sta]VAE[dP]-NH2; N-terminus assumed), the “Aβ production inhibition in human stem-cell derived neurons” value in data set [5] was “able to reduce the Aβ production”. In addition, the “Aβ40 production inhibition in HEK293 APP cells” value in data set [1] is given as “blocked production of Aβ40”. The compound “Ac-YPYFLPISAK-NH2 [Pep#6, Ac-Tyr-Pro-Tyr-Phe-Leu-Pro-Ile-Ser-Ala-Lys-NH2, reference compound]” displayed an IC50 in data set [1] above 40000 nM.

For the origin of these results see article PMC5652008 (EBioMedicine, 2017).
